In ChEMBL document CHEMBL1154078, “Synthesis of novel purine nucleosides towards a selective inhibition of human butyrylcholinesterase” (Bioorg Med Chem, 2009):
The source made the active and inactive calls. No cut-off for these calls is given here.

What was measured:
Cholinesterase [1] = target: T1, Cholinesterase (Homo sapiens, UniProt P06276); assay: Inhibition of BChE in human serum assessed as hydrolysis of butyrylthiocholine by Ellman's method; format: cell-free
Summary of the method: (§1)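 Human serum BChE (0.44 U/mL solution) in 0.1 M phosphate buffer pH 8.0 with S-butyrylthiocholine iodide and DTNB. Absorbance at 410 nm followed kinetically for 4 min at 30 °C, at least four replicates. IC50 obtained by non-linear regression of the dose–response, given as mean ± SEM.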

Cholinesterase [2] = target: T1, Cholinesterase; assay: Inhibition of BChE in human serum assessed as hydrolysis of butyrylthiocholine at 100 ug/mL by Ellman's method; format: cell-free
Summary of the method: as §1, with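 “replicates. Inhibition % = 100 − 100·V/V_max, where V_max comes from blanks without inhibitor; one-sided t-test.” for “replicates.”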

Cholinesterase [3] = target: T1, Cholinesterase; assay: Inhibition of BChE in human serum assessed as hydrolysis of butyrylthiocholine at 10 ug/mL by Ellman's method
Summary of the method: as §1, with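 “replicates. Inhibition % = 100 − 100·V/V_max, where V_max comes from blanks without inhibitor; one-sided t-test.” for “replicates.”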

Cholinesterase [4] = target: T1, Cholinesterase; assay: Inhibition of BChE in human serum assessed as hydrolysis of butyrylthiocholine at 1 ug/mL by Ellman's method; format: cell-free
Summary of the method: as §1, with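 “replicates. Inhibition % = 100 − 100·V/V_max, where V_max comes from blanks without inhibitor; one-sided t-test.” for “replicates.”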

[5] = target: T2, Acetylcholinesterase (Bos taurus) (UniProt P23795); assay: Inhibition of AChE in bovine erythrocytes assessed as hydrolysis of acetylthiocholine by Ellman's method
T2 sequence (whole entry): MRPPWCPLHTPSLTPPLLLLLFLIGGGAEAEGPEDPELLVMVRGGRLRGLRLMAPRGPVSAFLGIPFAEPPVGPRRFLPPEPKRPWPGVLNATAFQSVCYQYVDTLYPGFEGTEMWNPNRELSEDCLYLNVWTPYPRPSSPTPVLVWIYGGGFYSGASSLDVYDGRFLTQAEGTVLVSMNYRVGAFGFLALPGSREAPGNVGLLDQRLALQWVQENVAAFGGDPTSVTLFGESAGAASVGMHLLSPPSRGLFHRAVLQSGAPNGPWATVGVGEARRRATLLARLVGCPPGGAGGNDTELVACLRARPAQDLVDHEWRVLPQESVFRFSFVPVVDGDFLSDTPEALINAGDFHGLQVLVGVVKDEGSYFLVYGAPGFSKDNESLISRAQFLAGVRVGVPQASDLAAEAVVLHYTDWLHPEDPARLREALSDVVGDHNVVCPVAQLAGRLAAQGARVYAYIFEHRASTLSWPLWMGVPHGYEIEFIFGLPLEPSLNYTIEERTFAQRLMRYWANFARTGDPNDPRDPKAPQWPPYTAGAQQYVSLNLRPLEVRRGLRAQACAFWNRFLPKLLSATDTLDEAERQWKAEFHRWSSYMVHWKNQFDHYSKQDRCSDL
Summary of the method: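 Bovine erythrocyte AChE (1.32 U/mL solution) in 0.1 M phosphate buffer pH 8.0 with acetylthiocholine iodide and DTNB. Yellow product read kinetically at 410 nm for 4 min at 30 °C. Rates compared with no-inhibitor V_max; inhibition % = 100 − 100·V/V_max. At least four replicates. One-sided t-test against 0% inhibition.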

[6] = Cytotoxicity against human A549 cells assessed as cell viability at 2000 ug/mL after 24 hrs by MTT assay relative to control; format: cell-based; conditions: read-out: Activity
Summary of the method: (§2)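 A549 cells seeded, left 24 h to attach, then exposed to compound for 24 h. Hydrogen peroxide served as positive control and pure solvent as negative control. At 48 h of culture, MTT added to a final concentration of 0.5 mg/mL and incubated 3 h. Medium removed, cells washed twice, formazan dissolved in DMSO with shaking for 20 min at room temperature.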

[7] = Cytotoxicity against human A549 cells assessed as cell viability at 200 ug/mL after 24 hrs by MTT assay relative to control; format: cell-based; conditions: read-out: Activity; summary of the method: as §2
[8] = Cytotoxicity against human A549 cells assessed as cell viability at 20 ug/mL after 24 hrs by MTT assay relative to control; format: cell-based; conditions: read-out: Activity; summary of the method: as §2
[9] = Cytotoxicity against human A549 cells assessed as cell viability at 2 ug/mL after 24 hrs by MTT assay relative to control; format: cell-based; conditions: read-out: Activity; summary of the method: as §2
[10] = Cytotoxicity against human A549 cells assessed as cell viability at 0.2 ug/mL after 24 hrs by MTT assay relative to control; format: cell-based; conditions: read-out: Activity; summary of the method: as §2
Cholinesterase [11] = target: T1, Cholinesterase; assay: Inhibition of BChE in human serum assessed as hydrolysis of butyrylthiocholine at 0.1 ug/mL by Ellman's method
Summary of the method: as §1, with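 “replicates. Inhibition % = 100 − 100·V/V_max, where V_max comes from blanks without inhibitor; one-sided t-test.” for “replicates.”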

Cholinesterase [12] = target: T1, Cholinesterase; assay: Inhibition of BChE in human serum assessed as hydrolysis of butyrylthiocholine at 0.01 ug/mL by Ellman's method; format: cell-free
Summary of the method: as §1, with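 “replicates. Inhibition % = 100 − 100·V/V_max, where V_max comes from blanks without inhibitor; one-sided t-test.” for “replicates.”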

T1 sequence (P06276 whole entry): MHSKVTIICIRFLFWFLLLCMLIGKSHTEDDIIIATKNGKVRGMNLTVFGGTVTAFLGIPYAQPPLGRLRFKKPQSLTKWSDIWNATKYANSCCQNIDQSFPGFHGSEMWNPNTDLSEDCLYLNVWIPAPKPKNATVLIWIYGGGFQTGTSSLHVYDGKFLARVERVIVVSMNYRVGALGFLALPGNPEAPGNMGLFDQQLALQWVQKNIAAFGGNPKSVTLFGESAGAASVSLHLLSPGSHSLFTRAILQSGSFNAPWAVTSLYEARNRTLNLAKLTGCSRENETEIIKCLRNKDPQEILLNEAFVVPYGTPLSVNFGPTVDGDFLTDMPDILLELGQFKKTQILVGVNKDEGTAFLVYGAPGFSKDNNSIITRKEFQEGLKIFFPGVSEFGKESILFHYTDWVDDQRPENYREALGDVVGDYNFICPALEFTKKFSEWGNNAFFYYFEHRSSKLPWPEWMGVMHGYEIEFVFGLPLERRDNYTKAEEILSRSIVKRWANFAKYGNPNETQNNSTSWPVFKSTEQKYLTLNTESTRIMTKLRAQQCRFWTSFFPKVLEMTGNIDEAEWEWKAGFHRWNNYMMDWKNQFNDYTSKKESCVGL

Row | SMILES | IC50 (Cholinesterase [1]) [µM] | inhibition (Cholinesterase [2]) [%] | inhibition (Cholinesterase [3]) [%] | inhibition (Cholinesterase [4]) [%] | inhibition [5] | viability at 24 h, 2000 ug/mL [6] [%] | viability at 24 h, 200 ug/mL [7] [%] | viability at 24 h, 20 ug/mL [8] [%] | viability at 24 h, 2 ug/mL [9] [%] | viability at 24 h, 0.2 ug/mL [10] [%] | inhibition (Cholinesterase [11]) [%] | inhibition (Cholinesterase [12]) [%]
1 | CC(=O)Nc1nc(Cl)c2c(ncn2[C@@H]2O[C@@H]([C@H](N=[N+]=[N-])C(=O)OCc3ccccc3)[C@@H](OCc3ccccc3)[C@@]3(OCc4ccccc4)[C@@H](OCc4ccccc4)CO[C@@H]23)n1 | 22 | 81 | 34 | 9 | inactive | 7.32 | 51.3 | 46.9 | 82.2 | 88.5 |  | 
2 | CC(=O)Nc1nc(Cl)c2ncn([C@@H]3O[C@H](COC(C)=O)[C@@H](OCc4ccccc4)[C@@]4(OCc5ccccc5)[C@@H](OCc5ccccc5)CO[C@@H]34)c2n1 |  | 48 | 11 |  | inactive |  |  |  |  |  |  | 
3 | CO[C@H]1O[C@H](CO)[C@@H](OCc2ccccc2)[C@@]2(OCc3ccccc3)[C@@H](OCc3ccccc3)CO[C@@H]12 | 148 | 60 | < 5 |  | inactive |  |  |  |  |  |  | 
4 | CC(=O)Nc1nc(Cl)c2c(ncn2[C@@H]2O[C@H](COC(C)=O)[C@@H](OCc3ccccc3)[C@@]3(OCc4ccccc4)[C@@H](OCc4ccccc4)CO[C@@H]23)n1 | 0.76 | 84 | 85 | 70 | inactive |  |  |  |  |  | 20 | 
5 | COC(=O)[C@H](N=[N+]=[N-])[C@@H]1O[C@@H](n2cnc3nc(NC(C)=O)nc(Cl)c32)[C@@H]2OC[C@H](OCc3ccccc3)[C@]2(OCc2ccccc2)[C@@H]1OCc1ccccc1 |  |  |  |  | inactive | 21.3 | 52.3 | 69.3 | 99.9 | 103 |  | 
6 | CO[C@H]1O[C@@H]([C@@H](O)C(=O)OCc2ccccc2)[C@@H](OCc2ccccc2)[C@@]2(OCc3ccccc3)[C@@H](OCc3ccccc3)CO[C@@H]12 | 16.1 | 95 | 56 | 7 | inactive | 36 | 63.6 | 67.2 | 81.6 | 91.9 |  | 
7 | CC(=O)Nc1nc(Cl)c2c(ncn2[C@@H]2O[C@@H]([C@@H](N=[N+]=[N-])C(=O)OCc3ccccc3)[C@@H](OCc3ccccc3)[C@@]3(OCc4ccccc4)[C@@H](OCc4ccccc4)CO[C@@H]23)n1 | 0.14 | 91 | 79 | 77 | inactive |  |  |  |  |  | 63 | 10
8 | COC(=O)[C@@H](N=[N+]=[N-])[C@@H]1O[C@@H](n2cnc3nc(NC(C)=O)nc(Cl)c32)[C@@H]2OC[C@H](OCc3ccccc3)[C@]2(OCc2ccccc2)[C@@H]1OCc1ccccc1 |  |  |  |  | inactive | 15.1 | 19.5 | 40.8 | 77.7 | 103 |  | 
9 | CO[C@H]1O[C@H](COC(C)=O)[C@@H](OC(C)=O)[C@@]2(OC(C)=O)[C@@H](OC(C)=O)CO[C@@H]12 |  | < 5 |  |  | inactive |  |  |  |  |  |  | 
